Results as given in ChEMBL document CHEMBL1146547, “Bulbinelonesides A-E, phenylanthraquinone glycosides from the roots of Bulbinella floribunda” (J Nat Prod, 2003).
Values after ≈ are worked out from the molar mass of the structure shown.

Experiments:
HSC-2 = assay: Cytotoxicity against human HSC2 cells by MTT assay; type: functional, cell-based
In short: (§1)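 Cells were grown in DMEM with 10% heat-inactivated FBS and penicillin/streptomycin under humidified 5% CO2. HPC came from premolar pulp explants and were used at passages 5–10. Cells were trypsinized, seeded at 6 × 10^3 to 1.2 × 10^4, incubated 24 h, washed with PBS, then exposed to compound for 24 h. MTT (0.2 mg/mL, 4 h) was added, cells were lysed in DMSO, and A540 was read. LD50 was taken from the dose-response curve.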

[1] = Cytotoxicity against human HPC by MTT assay; in short: as §1

Compound	IC50 (HSC-2)	IC50 [1]
COc1cc([C@@H]2c3cc4c(cc3[C@@H](O[C@@H]3O[C@@H]5CO[C@@H](C)O[C@H]5[C@H](O)[C@H]3O)[C@H]3COC(=O)[C@H]23)OCO4)cc(OC)c1O [ETOPOSIDE]	24 µg/mL (≈ 40.8 µM)	> 120 µg/mL
COc1cc(O)c(C(C)=O)c(O)c1-c1c(C)cc(O)c2c1C(=O)c1cccc(O)c1C2=O	25 µg/mL (≈ 57.6 µM)	57 µg/mL (≈ 131 µM)
CC(=O)c1c(O[C@@H]2OC[C@@H](O)[C@H](O[C@@H]3O[C@H](CO)[C@@H](O)[C@H](O)[C@H]3O)[C@H]2O)cc(O)c(-c2c(C)cc(O)c3c2C(=O)c2cccc(O)c2C3=O)c1O [BULBINELONESIDE E]	> 120 µg/mL	> 120 µg/mL
CC(=O)c1c(O[C@@H]2O[C@H](CO)[C@@H](O)[C@H](O)[C@H]2O)cc(O)c(-c2c(C)cc(O)c3c2C(=O)c2cccc(O)c2C3=O)c1O [BULBINELONESIDE D]	> 120 µg/mL	> 120 µg/mL
COc1cc(O[C@@H]2O[C@H](CO)[C@@H](O)[C@H](O)[C@H]2O)c(-c2c(C)cc(O)c3c2C(=O)c2cccc(O)c2C3=O)c(O)c1C(C)=O [BULBINELONESIDE A]	36 µg/mL (≈ 60.3 µM)	> 120 µg/mL
CC(=O)c1c(O[C@@H]2OC[C@@H](O)[C@H](O)[C@H]2O)cc(O)c(-c2c(C)cc(O)c3c2C(=O)c2cccc(O)c2C3=O)c1O [BULBINELONESIDE C]	> 120 µg/mL	> 120 µg/mL
COc1cc(O)c(-c2c(C)cc(O)c3c2C(=O)c2cccc(O)c2C3=O)c(O)c1C(C)=O [KNIPHOLONE]	33 µg/mL (≈ 76 µM)	> 120 µg/mL
CC(=O)c1c(O)cc(O[C@@H]2OC[C@@H](O)[C@H](O)[C@H]2O)c(-c2c(C)cc(O)c3c2C(=O)c2cccc(O)c2C3=O)c1O [BULBINELONESIDE B]	56 µg/mL (≈ 101 µM)	> 120 µg/mL
